Measured values taken from ChEMBL document CHEMBL4177580, “New 5-HT1A, 5HT2A and 5HT2C receptor ligands containing a picolinic nucleus: Synthesis, in vitro and in vivo pharmacological evaluation” (Bioorg Med Chem, 2017).
The source made the active and inactive calls.

Legend:
[1] = target: T1, Adrenergic receptor alpha-1 (Rattus norvegicus, UniProt P15823+P23944+P43140); assay: Displacement of [3H]prazosin from adrenergic alpha1 receptor in rat cerebral cortex
T1 sequence (P15823 whole entry): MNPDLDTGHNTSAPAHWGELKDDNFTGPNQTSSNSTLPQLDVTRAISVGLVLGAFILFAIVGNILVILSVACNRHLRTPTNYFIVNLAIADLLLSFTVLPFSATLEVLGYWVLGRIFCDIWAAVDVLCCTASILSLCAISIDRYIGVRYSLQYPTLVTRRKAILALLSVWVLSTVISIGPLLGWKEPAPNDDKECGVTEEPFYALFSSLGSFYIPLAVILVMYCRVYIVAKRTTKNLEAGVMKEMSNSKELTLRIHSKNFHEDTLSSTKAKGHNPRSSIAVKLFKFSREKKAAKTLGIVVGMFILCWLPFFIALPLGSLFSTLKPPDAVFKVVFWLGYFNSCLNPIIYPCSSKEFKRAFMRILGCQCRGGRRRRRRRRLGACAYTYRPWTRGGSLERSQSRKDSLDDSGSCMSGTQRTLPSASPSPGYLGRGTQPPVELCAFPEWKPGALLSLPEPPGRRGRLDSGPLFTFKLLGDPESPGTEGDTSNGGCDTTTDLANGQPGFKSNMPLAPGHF
T1 sequence (P23944 whole entry): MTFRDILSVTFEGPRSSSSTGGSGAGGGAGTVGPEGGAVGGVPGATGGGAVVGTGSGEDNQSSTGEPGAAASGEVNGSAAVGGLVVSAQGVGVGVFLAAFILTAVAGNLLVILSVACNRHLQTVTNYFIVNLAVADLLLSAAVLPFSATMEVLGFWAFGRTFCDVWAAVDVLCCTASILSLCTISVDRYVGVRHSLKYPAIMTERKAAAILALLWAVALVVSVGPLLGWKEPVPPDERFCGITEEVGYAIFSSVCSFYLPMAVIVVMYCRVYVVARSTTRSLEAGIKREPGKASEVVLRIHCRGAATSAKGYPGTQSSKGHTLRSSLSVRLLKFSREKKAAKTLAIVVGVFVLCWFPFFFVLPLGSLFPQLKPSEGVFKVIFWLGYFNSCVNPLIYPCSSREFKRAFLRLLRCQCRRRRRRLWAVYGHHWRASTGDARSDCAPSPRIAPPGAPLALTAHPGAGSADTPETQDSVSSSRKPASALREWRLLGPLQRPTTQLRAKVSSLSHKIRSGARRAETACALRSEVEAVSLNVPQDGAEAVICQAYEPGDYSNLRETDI
T1 sequence (P43140 whole entry): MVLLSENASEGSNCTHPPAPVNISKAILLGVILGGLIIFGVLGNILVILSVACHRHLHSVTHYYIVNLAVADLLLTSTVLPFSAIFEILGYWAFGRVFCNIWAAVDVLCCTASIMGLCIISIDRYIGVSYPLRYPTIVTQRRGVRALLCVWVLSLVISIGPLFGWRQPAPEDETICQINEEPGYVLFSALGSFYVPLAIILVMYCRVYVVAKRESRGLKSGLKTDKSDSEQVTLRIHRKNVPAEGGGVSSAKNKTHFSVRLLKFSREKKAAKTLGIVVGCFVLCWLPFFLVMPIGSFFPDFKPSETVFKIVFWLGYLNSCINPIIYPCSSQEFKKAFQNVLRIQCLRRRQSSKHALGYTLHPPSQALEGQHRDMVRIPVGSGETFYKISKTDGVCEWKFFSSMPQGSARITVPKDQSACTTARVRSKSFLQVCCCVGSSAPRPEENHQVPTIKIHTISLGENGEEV

D(2) dopamine receptor = D(2) dopamine receptor (Homo sapiens, UniProt P14416); assay: Displacement of [3H]methyl-spiperone from human recombinant dopamine D2 receptor expressed in HEK293 cells; assay type: cell-based
Mus musculus [2] = assay: Toxicity in Swiss albino mouse assessed as induction of impairment of motor coordination by measuring reduction in time spent on rota-rod at 30 mg/kg, ip dosed 60 mins before test by rotarod test; assay type: organism-based; conditions: in vivo, 1 h
In short: (§1)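 Rotarod in male Swiss mice, i.p. dosing 60 min pre-test: impairment is inability to stay 1 min on a rod turning at 18 rpm, after 3 days of daily training. Mean ± SEM of 2 independent experiments; one-way ANOVA with Dunnett's.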

Mus musculus [3] = assay: Toxicity in Swiss albino mouse assessed as induction of impairment of motor coordination by measuring reduction in time spent on rota-rod at 60 mg/kg, ip dosed 60 mins before test by rotarod test; assay type: organism-based; conditions: in vivo, 1 h; in short: as §1
Mus musculus [4] = assay: Toxicity in Swiss albino mouse assessed as effect on motor coordination at 1.875 to 7.5 mg/kg, ip dosed 60 mins before test by Chimney test; assay type: organism-based; conditions: in vivo, 1 h, in the assay text read “3.75 to 60 mg/kg” for “1.875 to 7.5 mg/kg”
In short: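 Chimney test in male Swiss mice after i.p. dosing 60 min earlier: impairment defined as failure to climb backwards up a tube (3 cm inner diameter, 25 cm long) within 60 s. Animals pre-trained once daily for 3 days. One-way ANOVA with Dunnett's.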

Mus musculus [5] = assay: Toxicity in Swiss albino mouse assessed as reduction in spontaneous locomotor activity at 30 mg/kg, ip dosed 60 mins before test and measured after 6 mins; assay type: organism-based; conditions: in vivo, 0.1 h
In short: (§2)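 Spontaneous locomotion: mice dosed i.p. 60 min before being placed individually in an actometer for 30 min. Distance travelled read at 6 and 30 min. Cages cleaned with 70% ethanol between animals. One-way ANOVA with Dunnett's; mean ± SEM of one experiment.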

Mus musculus [6] = assay: Toxicity in Swiss albino mouse assessed as reduction in spontaneous locomotor activity at 60 mg/kg, ip dosed 60 mins before test and measured after 6 mins; assay type: organism-based; conditions: in vivo, 0.1 h; in short: as §2
Mus musculus [7] = assay: Toxicity in Swiss albino mouse assessed as reduction in spontaneous locomotor activity at 30 mg/kg, ip dosed 60 mins before test and measured after 30 mins; assay type: organism-based; conditions: in vivo, 0.5 h; in short: as §2
Mus musculus [8] = assay: Toxicity in Swiss albino mouse assessed as reduction in spontaneous locomotor activity at 60 mg/kg, ip dosed 60 mins before test and measured after 30 mins; assay type: organism-based; conditions: in vivo, 0.5 h; in short: as §2
Mus musculus [9] = assay: Toxicity in Swiss albino mouse assessed as reduction in spontaneous locomotor activity at 15 mg/kg, ip dosed 60 mins before test and measured after 30 mins; assay type: organism-based; conditions: in vivo, 0.5 h; in short: as §2
Mus musculus [10] = assay: Induction of hypothermia in Swiss albino mouse assessed as reduction in body temperature at 15 mg/kg, ip measured after 120 mins post dose; assay type: functional, organism-based
In short: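 Normothermic male Swiss mice; rectal thermistor readings over 180 min. Baseline is the mean of readings 60 and 30 min before dosing; readings at 30, 60, 90, 120 min post-injection; Δt = tf − ti. Test compounds i.p. (DMSO/methylcellulose); 8-OH-DPAT (5 mg/kg) and WAY 100635 (0.1 mg/kg) s.c. in water. Two-way ANOVA, Bonferroni.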

Mus musculus [11] = assay: Antidepressant-like activity in Swiss albino mouse assessed as reduction in immobility time at 1.875 mg/kg, ip dosed 1 hr before test by forced swimming test; assay type: functional, organism-based
In short: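 Male Swiss albino mice (18–24 g), compound i.p. in 0.1% DMSO/0.5% methylcellulose 1 h pre-test. Porsolt swim: cylinder 25 cm high, 10 cm diameter, 10 cm water at 23–25°C, 6 min session; immobility scored over last 4 min. Blind observer; one-way ANOVA with Dunnett's; mean ± SEM.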

Mus musculus [12] = assay: Toxicity in Swiss albino mouse assessed as reduction in spontaneous locomotor activity at 1.875 mg/kg, ip dosed 60 mins before test; assay type: organism-based; conditions: in vivo, 1 h; in short: as §2
Mus musculus [13] = assay: Anxiolytic-like activity in Swiss albino mouse assessed as increase in time spent in open arms at 1.875 to 7.5 mg/kg measured for 5 mins test period by elevated plus maze test; assay type: functional, organism-based

D(2) dopamine receptor, sequence (P14416 whole entry): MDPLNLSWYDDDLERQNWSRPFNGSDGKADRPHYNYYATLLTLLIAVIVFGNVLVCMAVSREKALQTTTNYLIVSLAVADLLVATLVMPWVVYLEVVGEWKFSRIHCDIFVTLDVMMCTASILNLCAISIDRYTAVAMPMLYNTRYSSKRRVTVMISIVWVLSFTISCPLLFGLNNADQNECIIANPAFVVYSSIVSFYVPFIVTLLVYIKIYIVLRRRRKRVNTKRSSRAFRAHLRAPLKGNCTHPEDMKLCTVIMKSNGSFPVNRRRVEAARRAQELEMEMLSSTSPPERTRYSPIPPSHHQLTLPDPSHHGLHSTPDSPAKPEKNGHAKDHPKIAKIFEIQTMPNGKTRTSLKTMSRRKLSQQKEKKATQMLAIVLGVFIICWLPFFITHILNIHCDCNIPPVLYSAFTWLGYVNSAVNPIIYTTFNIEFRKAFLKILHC

How did the Ki [1] turn out when `O=C(NCCN1CCN(c2ccc(Cl)cc2)CC1)c1ccccn1` was run?
The Ki was 76 nM.

What about the Ki (D(2) dopamine receptor) of the same compound?
The Ki was 2300 nM.

And the Activity (Mus musculus [2])?
Its Activity is “Toxic”.

And the Activity (Mus musculus [3])?
Its Activity is “Toxic”.

And the Activity (Mus musculus [4])?
The Activity was “Non-Toxic”.

What about the Activity (Mus musculus [5]) of the same compound?
The Activity was “Toxic”.

And the Activity (Mus musculus [6])?
Its Activity is “Toxic”.

And the Activity (Mus musculus [7])?
Its Activity is “Toxic”.

What about the Activity (Mus musculus [8]) of the same compound?
Its Activity is “Toxic”.

What about the Activity (Mus musculus [9]) of the same compound?
The Activity was “Toxic”.

And the Activity (Mus musculus [10])?
The Activity was “Active”.

And the Activity (Mus musculus [11])?
The Activity was “Active”.

And the Activity (Mus musculus [12])?
The Activity was “Non-Toxic”.

And the Activity (Mus musculus [13])?
The Activity was “Active”.
